From PMC3938282 (Journal of the American Chemical Society, 2013)
One block for each molecule: values may come before it.

Columns and labels:
[1] = biological target: Src-AS1 (Gly gatekeeper) (Gallus gallus, UniProt P00523, T338G); assay: in vitro kinase inhibition, seven-point dose-response; type: biochemical
[2] = test system: v-Src-AS1; assay: inhibition of tyrosine phosphorylation in stably transfected 3T3 cells; type: cell-based, mouse
[3] = biological target: Src-WT (Gallus gallus, UniProt P00523); assay: in vitro kinase inhibition, seven-point dose-response; type: biochemical
[4] = biological target: Src-AS2 (Ala gatekeeper) (Gallus gallus, UniProt P00523, T338A); assay: as above; type: biochemical
[5] = test system: EphA4-AS1; assay: EphA4 auto-phosphorylation in transfected HEK-293T cells; type: cell-based
[6] = biological target: EphA4-WT (Homo sapiens, UniProt P54764); assay: as above; type: cell-based
[7] = test system: 308 human kinases; details: cited from earlier work; for share of all protein kinases targeted (same metric, more than 80% inhibition): 500 nM
[8] = biological target: T1, Pkd1-WT (Homo sapiens, UniProt Q15139); details: cited from earlier work
T1 sequence (Q15139 whole entry): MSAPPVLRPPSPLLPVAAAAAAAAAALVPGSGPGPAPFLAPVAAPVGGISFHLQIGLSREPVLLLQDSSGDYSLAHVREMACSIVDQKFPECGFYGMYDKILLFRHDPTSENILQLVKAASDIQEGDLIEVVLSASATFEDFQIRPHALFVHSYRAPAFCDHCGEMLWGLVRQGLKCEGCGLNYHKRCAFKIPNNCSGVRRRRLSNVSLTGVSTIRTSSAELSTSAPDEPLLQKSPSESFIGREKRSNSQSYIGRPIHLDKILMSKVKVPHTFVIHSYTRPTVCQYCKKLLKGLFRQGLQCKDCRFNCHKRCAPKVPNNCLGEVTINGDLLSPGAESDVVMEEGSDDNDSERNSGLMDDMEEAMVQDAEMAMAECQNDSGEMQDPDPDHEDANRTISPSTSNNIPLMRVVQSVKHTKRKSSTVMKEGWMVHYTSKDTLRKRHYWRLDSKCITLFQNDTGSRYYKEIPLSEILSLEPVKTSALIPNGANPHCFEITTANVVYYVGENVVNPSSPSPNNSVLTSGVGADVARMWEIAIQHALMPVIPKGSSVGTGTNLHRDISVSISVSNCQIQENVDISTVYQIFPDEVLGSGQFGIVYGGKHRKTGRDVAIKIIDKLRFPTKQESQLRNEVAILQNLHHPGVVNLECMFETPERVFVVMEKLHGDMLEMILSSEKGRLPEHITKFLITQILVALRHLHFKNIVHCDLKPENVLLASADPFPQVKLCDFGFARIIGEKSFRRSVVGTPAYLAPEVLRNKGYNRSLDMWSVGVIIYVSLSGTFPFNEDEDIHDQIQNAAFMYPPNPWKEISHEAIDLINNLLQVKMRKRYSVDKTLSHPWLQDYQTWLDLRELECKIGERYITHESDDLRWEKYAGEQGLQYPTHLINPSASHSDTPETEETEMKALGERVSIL

[9] = biological target: Kif5b-Ret-WT (Homo sapiens, UniProt P07949+P33176); details: cited from earlier work
Sequence of Kif5b-Ret-WT (P07949 713-1063 limits assumed, one chain of several): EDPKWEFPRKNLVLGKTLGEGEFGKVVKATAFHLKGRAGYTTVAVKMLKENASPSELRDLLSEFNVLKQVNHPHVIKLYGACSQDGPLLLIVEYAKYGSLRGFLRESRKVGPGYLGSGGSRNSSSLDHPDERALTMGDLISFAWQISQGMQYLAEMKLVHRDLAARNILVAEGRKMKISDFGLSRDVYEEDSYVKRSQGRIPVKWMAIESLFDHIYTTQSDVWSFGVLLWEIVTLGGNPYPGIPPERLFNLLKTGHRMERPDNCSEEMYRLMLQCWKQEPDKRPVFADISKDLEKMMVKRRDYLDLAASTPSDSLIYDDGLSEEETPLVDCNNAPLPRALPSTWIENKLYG

[10] = biological target: CK1ε (Homo sapiens, UniProt P49674); assay: in vitro IC50 against PP-sensitive WT kinases; type: biochemical; details: read-out: IC50 CK1ε; mean ± SEM
Sequence of CK1ε (P49674 whole entry): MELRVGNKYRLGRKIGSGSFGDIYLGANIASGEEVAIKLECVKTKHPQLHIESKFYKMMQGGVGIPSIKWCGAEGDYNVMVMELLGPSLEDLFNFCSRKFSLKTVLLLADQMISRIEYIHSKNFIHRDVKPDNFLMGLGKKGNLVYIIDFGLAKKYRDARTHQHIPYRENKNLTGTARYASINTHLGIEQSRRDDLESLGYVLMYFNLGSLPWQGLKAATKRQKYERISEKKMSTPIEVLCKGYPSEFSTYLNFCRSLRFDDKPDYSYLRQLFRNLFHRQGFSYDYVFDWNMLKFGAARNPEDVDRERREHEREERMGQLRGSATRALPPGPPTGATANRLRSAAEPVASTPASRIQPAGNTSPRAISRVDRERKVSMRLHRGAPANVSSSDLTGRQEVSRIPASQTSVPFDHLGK
Procedure, shortened: (§1)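 In vitro kinase inhibition. IC50 derived from a seven-point dose-response of test compound; values reported as mean with standard error of the mean.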

[11] = biological target: CKδ (Homo sapiens, UniProt P48730); assay: in vitro IC50 against PP-sensitive WT kinases; type: biochemical; details: read-out: IC50 CKδ; mean ± SEM
Sequence of CKδ (P48730 whole entry): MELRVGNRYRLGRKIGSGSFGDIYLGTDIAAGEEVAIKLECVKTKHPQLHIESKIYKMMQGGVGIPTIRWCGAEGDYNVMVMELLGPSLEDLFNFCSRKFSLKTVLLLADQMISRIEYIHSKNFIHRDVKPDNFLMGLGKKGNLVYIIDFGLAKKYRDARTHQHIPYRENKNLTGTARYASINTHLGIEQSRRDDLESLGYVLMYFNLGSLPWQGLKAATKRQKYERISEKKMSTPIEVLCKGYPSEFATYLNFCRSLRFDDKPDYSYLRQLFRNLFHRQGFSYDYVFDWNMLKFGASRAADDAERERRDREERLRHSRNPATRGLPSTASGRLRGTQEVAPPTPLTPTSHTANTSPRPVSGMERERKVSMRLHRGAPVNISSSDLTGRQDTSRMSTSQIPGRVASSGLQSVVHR
Procedure, shortened: as §1

[12] = biological target: Pkd1 (Homo sapiens, UniProt Q15139); assay: in vitro IC50 against PP-sensitive WT kinases; type: biochemical; details: read-out: IC50 Pkd1; mean ± SEM
Sequence of Pkd1 (Q15139 whole entry): as the sequence (Q15139 whole entry) above
Procedure, shortened: as §1

[13] = biological target: Pkd2 (Homo sapiens, UniProt Q9BZL6); assay: in vitro IC50 against PP-sensitive WT kinases; type: biochemical; details: read-out: IC50 Pkd2; mean ± SEM
Sequence of Pkd2 (Q9BZL6 whole entry): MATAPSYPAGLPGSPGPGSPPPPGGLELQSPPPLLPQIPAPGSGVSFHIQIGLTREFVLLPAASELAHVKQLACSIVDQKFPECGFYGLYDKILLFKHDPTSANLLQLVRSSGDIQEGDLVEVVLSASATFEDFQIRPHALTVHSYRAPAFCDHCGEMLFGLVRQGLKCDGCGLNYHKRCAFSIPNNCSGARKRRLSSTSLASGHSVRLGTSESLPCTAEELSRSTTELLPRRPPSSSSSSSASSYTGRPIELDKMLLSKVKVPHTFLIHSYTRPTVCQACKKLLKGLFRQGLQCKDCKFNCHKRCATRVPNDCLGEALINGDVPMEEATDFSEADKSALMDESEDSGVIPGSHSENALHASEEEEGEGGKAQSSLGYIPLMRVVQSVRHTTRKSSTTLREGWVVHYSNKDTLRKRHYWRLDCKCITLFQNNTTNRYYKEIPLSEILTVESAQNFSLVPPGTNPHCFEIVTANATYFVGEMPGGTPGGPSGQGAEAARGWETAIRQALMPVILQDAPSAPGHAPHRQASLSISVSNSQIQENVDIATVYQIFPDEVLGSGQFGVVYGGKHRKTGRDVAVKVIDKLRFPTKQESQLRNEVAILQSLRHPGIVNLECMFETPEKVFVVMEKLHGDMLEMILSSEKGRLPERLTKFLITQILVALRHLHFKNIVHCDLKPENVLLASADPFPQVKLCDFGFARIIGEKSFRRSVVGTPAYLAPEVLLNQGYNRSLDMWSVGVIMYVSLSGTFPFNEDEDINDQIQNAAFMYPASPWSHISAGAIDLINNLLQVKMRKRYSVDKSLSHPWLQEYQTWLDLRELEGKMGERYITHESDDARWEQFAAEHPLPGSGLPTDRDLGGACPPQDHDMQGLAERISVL
Procedure, shortened: as §1

[14] = biological target: Ack (Homo sapiens, UniProt Q07912); assay: in vitro IC50 against PP-sensitive WT kinases; type: biochemical; details: read-out: IC50 Ack; mean ± SEM
Sequence of Ack (Q07912 whole entry): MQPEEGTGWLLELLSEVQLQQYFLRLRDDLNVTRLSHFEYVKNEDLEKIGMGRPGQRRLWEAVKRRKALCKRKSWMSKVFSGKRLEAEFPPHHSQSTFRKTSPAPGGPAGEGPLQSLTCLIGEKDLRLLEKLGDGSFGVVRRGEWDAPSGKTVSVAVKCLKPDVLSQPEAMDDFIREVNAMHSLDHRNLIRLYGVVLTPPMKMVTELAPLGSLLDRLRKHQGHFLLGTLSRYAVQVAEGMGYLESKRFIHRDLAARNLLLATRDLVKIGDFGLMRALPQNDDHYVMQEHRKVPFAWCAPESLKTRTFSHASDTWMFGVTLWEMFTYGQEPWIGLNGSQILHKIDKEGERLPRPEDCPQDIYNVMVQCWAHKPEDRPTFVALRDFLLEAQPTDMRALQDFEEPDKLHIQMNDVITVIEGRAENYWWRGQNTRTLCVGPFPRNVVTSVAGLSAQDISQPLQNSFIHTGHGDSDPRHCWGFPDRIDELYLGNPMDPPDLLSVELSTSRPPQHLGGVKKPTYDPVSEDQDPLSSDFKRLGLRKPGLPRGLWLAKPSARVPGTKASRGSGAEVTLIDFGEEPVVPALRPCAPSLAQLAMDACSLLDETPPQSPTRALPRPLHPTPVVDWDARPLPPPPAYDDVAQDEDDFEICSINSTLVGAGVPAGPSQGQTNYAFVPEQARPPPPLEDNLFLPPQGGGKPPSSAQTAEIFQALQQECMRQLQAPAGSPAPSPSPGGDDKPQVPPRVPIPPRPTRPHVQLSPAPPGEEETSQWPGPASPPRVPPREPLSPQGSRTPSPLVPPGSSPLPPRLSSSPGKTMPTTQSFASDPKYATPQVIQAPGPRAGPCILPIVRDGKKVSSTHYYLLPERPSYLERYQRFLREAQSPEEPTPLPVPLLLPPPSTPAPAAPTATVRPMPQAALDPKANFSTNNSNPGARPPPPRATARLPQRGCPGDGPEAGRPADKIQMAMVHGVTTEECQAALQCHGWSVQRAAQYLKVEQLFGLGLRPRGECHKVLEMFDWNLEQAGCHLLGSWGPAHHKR
Procedure, shortened: as §1

[15] = biological target: EphA1 (Homo sapiens, UniProt P21709); assay: in vitro IC50 against PP-sensitive WT kinases; type: biochemical; details: read-out: IC50 EphA1; mean ± SEM
Sequence of EphA1 (P21709 26-976): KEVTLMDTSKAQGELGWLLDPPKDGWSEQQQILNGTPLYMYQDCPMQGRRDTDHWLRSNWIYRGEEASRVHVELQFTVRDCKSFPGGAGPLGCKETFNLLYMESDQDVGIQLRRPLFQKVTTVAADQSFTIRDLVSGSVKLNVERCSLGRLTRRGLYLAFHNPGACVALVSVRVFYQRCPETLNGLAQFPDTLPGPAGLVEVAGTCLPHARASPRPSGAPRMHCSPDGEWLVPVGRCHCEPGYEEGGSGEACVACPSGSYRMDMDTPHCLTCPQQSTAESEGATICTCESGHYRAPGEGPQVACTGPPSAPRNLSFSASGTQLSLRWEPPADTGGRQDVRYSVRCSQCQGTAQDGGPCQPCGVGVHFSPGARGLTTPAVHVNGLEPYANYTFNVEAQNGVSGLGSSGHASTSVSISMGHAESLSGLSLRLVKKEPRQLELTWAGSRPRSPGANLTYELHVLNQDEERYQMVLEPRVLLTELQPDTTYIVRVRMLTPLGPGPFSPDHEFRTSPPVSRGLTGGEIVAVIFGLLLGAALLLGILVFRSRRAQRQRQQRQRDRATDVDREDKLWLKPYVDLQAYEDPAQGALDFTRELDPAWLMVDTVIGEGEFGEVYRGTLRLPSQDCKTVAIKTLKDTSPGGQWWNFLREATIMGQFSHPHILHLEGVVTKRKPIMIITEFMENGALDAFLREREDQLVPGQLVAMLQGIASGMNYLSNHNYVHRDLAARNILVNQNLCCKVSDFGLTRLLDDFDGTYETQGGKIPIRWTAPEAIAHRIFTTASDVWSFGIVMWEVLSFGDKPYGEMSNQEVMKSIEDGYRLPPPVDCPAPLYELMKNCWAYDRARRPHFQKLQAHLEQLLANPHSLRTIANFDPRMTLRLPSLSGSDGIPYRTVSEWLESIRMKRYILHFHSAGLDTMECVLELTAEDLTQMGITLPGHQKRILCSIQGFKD
Procedure, shortened: as §1

[16] = biological target: Ptk6 (Homo sapiens, UniProt Q13882); assay: in vitro IC50 against PP-sensitive WT kinases; type: biochemical; details: read-out: IC50 Ptk6; mean ± SEM
Procedure, shortened: as §1

[17] = biological target: Ret (Homo sapiens, UniProt P07949); assay: in vitro IC50 against PP-sensitive WT kinases; type: biochemical; details: read-out: IC50 Ret; mean ± SEM
Procedure, shortened: as §1

[18] = test system: 308 human kinases; assay: kinase panel inhibition profiling; type: biochemical; details: 1 µM
Procedure, shortened: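 Single-point profiling of 308 human kinases: fraction of each kinase's activity inhibited by test compound at 1µM.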

[19] = test system: v-Src-WT; assay: inhibition of tyrosine phosphorylation in stably transfected 3T3 cells; type: cell-based, mouse
[20] = test system: Pkd1-AS1; assay: Pkd auto-phosphorylation at S916 in transfected HEK-293T cells; type: cell-based; details: 625nM - 10µM
Procedure, shortened: (§2)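 HEK-293T cells transiently transfected with Pkd1-WT or Pkd1-AS1. Cells treated with test compound across 625nM - 10µM, then assessed for Pkd auto-phosphorylation at S916.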

[21] = biological target: T1, Pkd1-WT; assay: as above; type: cell-based; details: 625nM - 10µM
Procedure, shortened: as §2

[22] = test system: Pkd1-AS2; assay: Pkd1-AS2 inhibition in cells; type: cell-based
[23] = biological target: Kif5b-Ret-AS2 (Homo sapiens, UniProt P07949+P33176, V804A); assay: Ret auto-phosphorylation at Y905 in 3T3 mouse cells; type: cell-based
Sequence of Kif5b-Ret-AS2 (P07949 713-1063 V804A limits assumed, one chain of several): as the sequence (P07949 713-1063 limits assumed, one chain of several) above, with V92A counted along it
Procedure, shortened: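 Mouse 3T3 cells expressing Kif5b-Ret-AS2 or Kif5b-Ret-WT were exposed to test compound at 10µM, 3.3µM and 1.1µM. Read-out was Ret auto-phosphorylation at Y905.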

[24] = N12-butylamine derivative of the C7-iso-butyl staralog

activity/potency towards Src-AS1 (in words) [1]: most potent
SMILES: CC(C)C[C@@H]1NC(=O)c2c1c1c3ccccc3[nH]c1c1[nH]c3ccccc3c21 [Star 1]
concentration giving robust inhibition of v-Src-AS1 mediated phosphorylation [2]: below 1 µM
relative potency against v-Src-AS1 in cells (in words) [2]: weakest

SMILES: O=C1NCc2c1c1c3ccccc3[nH]c1c1[nH]c3ccccc3c21 [Star K252c, K252c, reference compound]
activity towards Src-WT (in words) [3]: complete loss of activity
activity/potency towards Src-AS1 (in words) [1]: complete loss of activity
activity towards Src-AS2 (in words) [4]: complete loss of activity

SMILES: CC(C)(C)n1nc(-c2cccc3ccccc23)c2c(N)ncnc21 [Star 1NA-PP1, 1NA-PP1]
inhibition of EphA4-AS1 allele ([5]; at ≥2.5µM): greater than 90%
concentrations at which EphA4-WT activity is inhibited [6]: ≥ 2.5 µM
share of kinases inhibited by more than 80% [7]: 4.5%
inhibition of Pkd1 WT kinase (in words) [8]: weakly inhibited at higher drug concentrations
inhibition of Ret WT kinase (in words) [9]: weakly inhibited at higher drug concentrations

SMILES: Cc1cccc(Cc2nn(C(C)(C)C)c3ncnc(N)c23)c1 [Star 3MB-PP1, 3MB-PP1]
share of kinases inhibited by more than 80% [7]: 1.2%

SMILES: CC(C)(C)n1nc(Cc2cccc3ccccc23)c2c(N)ncnc21 [Star 1NM-PP1, 1NM-PP1]
share of kinases inhibited by more than 80% [7]: 1.2%

IC50 ([3]; read-out: IC50 toward Src-WT): > 5 µM
improvement in potency toward Src-AS1 [1, 24]: ~ ten-fold
improvement in potency toward Src-AS2 [4, 24]: ~ ten-fold
IC50 [10]: > 5 µM
IC50 [11]: > 5 µM
IC50 [12]: 3.3 µM
IC50 [13]: > 5 µM
IC50 [14]: 1.3 µM
IC50 [15]: > 5 µM
IC50 [16]: > 5 µM
IC50 [17]: > 5 µM
highest inhibition of any single kinase in the panel [18]: ≤ 80%
effect on Pkd1-WT activity (in words) [21]: do not affect Pkd1-WT activity
inhibition of Ret-AS2 autophosphorylation (in words) [23]: capable of inhibiting
SMILES: CC(C)C[C@@H]1NC(=O)c2c1c1c3ccccc3n(CCCCN)c1c1[nH]c3ccccc3c21 [Star 12]
concentration giving robust inhibition of v-Src-AS1 mediated phosphorylation [2]: below 1 µM
relative potency against v-Src-AS1 in cells (in words) [2]: most potent inhibitor
effect on v-Src-WT-mediated phosphorylation (in words) [19]: little effect
activity towards EphA4-AS1 (in words) [5]: exhibited activity
activity towards Pkd1-AS1 (in words) [20]: potent Pkd-AS1 inhibitors
activity towards Pkd1-AS2 (in words) [22]: did not show activity

SMILES: CN[C@@H]1C[C@H]2O[C@@](C)([C@@H]1OC)n1c3ccccc3c3c4c(c5c6ccccc6n2c5c31)C(=O)NC4 [staurosporine]
share of all protein kinases targeted (same metric, more than 80% inhibition) [7]: 72%
share of protein kinases potently targeted [7]: ~ 80%

SMILES: COC(=O)[C@@]1(O)C[C@H]2O[C@]1(C)n1c3ccccc3c3c4c(c5c6ccccc6n2c5c31)C(=O)NC4 [Star K252a, K252a]
share of all protein kinases targeted (same metric, more than 80% inhibition) [7]: 49%
